Screens: PubChem, several laboratories
Sampled rows, rich in hits. Any-hit rate of the full collection: about 1.5%.
CHT inh: human CHT choline transport inhibition; B-score at 10 µM; 310,000 compounds, 0.86% hits; CHT-expressing cells, membrane potential dye, choline response; stronger effect = lower value; Q9GZV3;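 active = B-score over 3 SD under the library average, and starting fluorescence ratio not unusually high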;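 also: choline stimulus applied at its EC90 after an EC20 pre-addition; B-score computed on integrated fluorescence ratio after choline addition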
VLA-4 inh: inhibition in a human VLA-4 binding assay | P13612 | VLA-4 expressing cells, ligand binding flow cytometry | inhibition, % (about 7 µM as worked out from the volumes in the protocol) | 330,000 compounds, 0.2% hits; in the data active = inhibition above about 50%
CHT PAM: allosterically activates the human high affinity choline transporter; 310,000 compounds, 0.49% hits; CHT-expressing cells, membrane potential dye, choline EC20; stronger effect = higher value; LV-AA mutant CHT in HEK293 cells; Q9GZV3; B-score at 10 µM; AID 488977;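 active = initial fluorescence not abnormally high and integrated response B-score, plate-corrected, over 3 SD above library mean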
T cell HTS: T cell immune modulation candidate. response (vesicle binding), % at 7 µM. 330,000 compounds, 0.068% hits. AID 2052. 2C CD8+ T cell-vesicle binding, flow cytometry; stronger effect = lower value;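 active = response, share of CD8 T cells binding vesicles, and their 90th percentile fluorescence all below set limits, cut at about 80% in these data, passing the limit was not always enough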;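 also: values below 100% mean blocked vesicle binding to the CD8+ T cells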
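Benchmarks: naked versus QL9-loaded vesicles / Assay system: purified 2C TCR transgenic mouse naive CD8+ T cells / Technique: high-throughput flow cytometry with anti-B7-1 and anti-CD8 staining / Timing: Cell–vesicle co-incubation 1.5 h at 37 °C, staining 20 min on ice / Read-out: percent CD8+ FL2 mean versus row control / Probe or stimulus: QL9-loaded Drosophila micro-vesicles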
CHT activ conf: confirmation of human choline transporter (CHT) activators | shares compounds with CHT PAM | CHT-expressing cells, membrane potential dye fluorescence (FDSS); % of choline EC20–EC90 response window; HEK293 expressing CHT LV-AA mutant; choline added at its EC20 | activation, % at 10 µM | 2,500 compounds, 91% hits | AID 504833;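 active = primary screen active, with duplicate mean activation above negative control mean plus 3 SD, cut at about 11% in these data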
HEK293 MP dye: CHT activator counter-screen hit in parental HEK293 cells. shares compounds with CHT PAM. 2,500 compounds, 62% hits. AID 623908. ratio readout change at 10 µM, hits read low. membrane potential dye fluorescence (FDSS); measured after EC20 choline addition;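 active = duplicate-averaged ratio beyond 3 SD from buffer wells, up or down, though filed actives are nearly all decreases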
Large screens that a line does not name were inactive (follow-up assays come after a bar, where shown).

CCOCCCn1c(=NC(C)=O)c(C(=O)OCC)cc2c(=O)n3ccccc3nc21	none | CHT activ conf 17 | HEK293 MP dye -42
COc1ccc(CC(=O)OCC(=O)NCc2ccco2)cc1	CHT PAM 7 | CHT activ conf inactive | HEK293 MP dye inactive
COC(=O)CNC(c1ccccc1)c1cc(C)ccc1NC(=O)CNC(=O)OCc1ccccc1 (centres undefined)	none
Cc1cccc(S(=O)(=O)Nc2nc3ccccc3nc2Nc2cccc(C(=O)O)c2)c1	none
CCON1C(=O)CN(C(=O)OC)C1c1ccc(Cl)cc1Cl (centres undefined)	none | CHT activ conf inactive | HEK293 MP dye inactive
Brc1cc2ccccc2[n+](Cc2ccccc2)c1	CHT PAM 7 | CHT activ conf 76 | HEK293 MP dye -67
Cc1ccc2nc(N=C(N)N)nc(C)c2c1	none | CHT activ conf 56 | HEK293 MP dye -55
NC1=NC2(CCCCC2)N=C(Nc2ccc(Br)cc2)N1	none
Cc1cc(/C=N/NC(N)=O)c(C)n1-c1ccc(F)cc1	CHT PAM 14 | CHT activ conf 23 | HEK293 MP dye inactive
CCOC(=O)c1cnn(-c2sc(C(=O)OCC)c(C)c2C(=O)OCC)c1N	CHT PAM 6.6 | CHT activ conf inactive | HEK293 MP dye inactive
CCN1CCCC(NC(=O)c2cc([N+](=O)[O-])ccc2OC)C1 (centres undefined)	CHT PAM 7.3 | CHT activ conf 36 | HEK293 MP dye -35
C/C=C1\NC(=O)[C@H](C)NC(=O)[C@@H](NC(=O)[C@@H](Cc2ccc(O)cc2)NC(=O)[C@@H](NC(=O)/C(C)=C/C)C(C)C)[C@@H](C)OC(=O)[C@H](CCCCc2ccc(O)cc2)NC(=O)[C@@H](CCC(=O)O)NC1=O	none (no result: CHT inh, CHT PAM)
CCCc1cc(=O)oc2cc(OC(C)C(=O)NCCCn3ccnc3)ccc12 (centres undefined)	none
CC(C#N)Sc1ccc(S(=O)(=O)N2CCCC2)cn1 (centres undefined)	none (no result: CHT inh, CHT PAM)
Cc1c2c(n3c(nc4ccccc43)c1C#N)N(CCCN(C)C)CC2	CHT PAM 7 | CHT activ conf 44 | HEK293 MP dye -66
CN1CCN(c2nc3c(c(=O)n(C)c(=O)n3C)n2CCSc2nc3ccccc3s2)CC1	CHT PAM 7.4 | CHT activ conf 65 | HEK293 MP dye -46
O=C(CSc1nnc(-c2ccccc2O)o1)Oc1ccc(Br)cc1	none
CC(=O)Nc1nc2ccc(S(=O)(=O)N3CCCCC3)cc2s1	none
COC(=O)c1ccc(C)c(NS(=O)(=O)c2ccc(C)c([N+](=O)[O-])c2)c1	none
CCSc1ccc2cc(OC)ccc2[n+]1CC	CHT PAM 6.3 (no result: T cell HTS) | CHT activ conf 40 | HEK293 MP dye -54
COc1cc(C(=O)OCCCN2CCCN(CCCOC(=O)c3cc(OC)c(OC)c(OC)c3)CC2)cc(OC)c1OC	CHT PAM 9.1 | CHT activ conf 44 | HEK293 MP dye -31
CNc1cc(C)nc(N2CCOCC2)n1	none | CHT activ conf 53 | HEK293 MP dye -43
O=[N+]([O-])c1ccc(-[n+]2ccc3ccccc3c2)c([N+](=O)[O-])c1	none
C=CCOC(=O)C1=C[C@@H](c2csc3ccccc23)C[C@@H](OCCCCO)O1	none (no result: VLA-4 inh, T cell HTS) | CHT activ conf 20 | HEK293 MP dye inactive
Cc1ccc(-c2c[n+](Cc3ccc(Cl)c(Cl)c3)c3n2CCC3)cc1	CHT PAM 7 | CHT activ conf 52 | HEK293 MP dye -30
COc1ccc(-n2cc(CNCCCN3CCCC3=O)c(-c3ccccc3Cl)n2)cc1	CHT PAM 6.3 | CHT activ conf 19 | HEK293 MP dye inactive
COc1ccccc1CNS(=O)(=O)c1ccc(-n2cccn2)cc1	none
O=C(Cn1cc(C(F)(F)F)ccc1=O)N/N=C/c1cccc(Cl)c1	none
CCCN1CCN(CCCNC(=O)Cn2nc(C)n3c(cc4cc(F)ccc43)c2=O)CC1	none
O=C(c1ccco1)N(CCC(c1ccccc1)c1ccco1)Cc1ccccc1 (centres undefined)	CHT PAM 6.4 | CHT activ conf 40 | HEK293 MP dye inactive
CC(=O)NC(CC(=O)OC(C)C(=O)Nc1ncc(Cl)cc1Cl)c1ccccc1 (centres undefined)	none
N=c1n(CCN2CCCCC2)c2ccccc2n1CC(O)c1ccco1 (centres undefined)	none
COc1ccccc1C(CNc1ncnc2sc(C)c(C)c12)N(C)C (centres undefined)	none | CHT activ conf 54 | HEK293 MP dye -52
NC(=O)C1=C[C@H](c2csc3ccccc23)C[C@H](OCCCCO)O1	none
COc1ccc(Cc2nnc(NC(=O)c3ccccc3F)s2)cc1OC	none
CC(C)C[C@@H](CO)N1CCN(Cc2ccccc2)CCC1=O	none
COc1ncccc1-c1nnn(-c2ccc(Cl)nc2)n1	none (no result: VLA-4 inh, T cell HTS) | CHT activ conf 48 | HEK293 MP dye -41
Cc1ccnc(SCCn2c(N3CCOCC3)nc3c2c(=O)[nH]c(=O)n3C)n1	CHT PAM 10 | CHT activ conf 65 | HEK293 MP dye -58
C=CCn1c[n+](CC(=O)c2ccc(Br)s2)c2ccccc21	none | CHT activ conf 45 | HEK293 MP dye -27
O=C(NCC(c1ccco1)N1CCc2ccccc21)c1ccccc1Cl (centres undefined)	CHT PAM 9.4 | CHT activ conf 29 | HEK293 MP dye inactive
CCOC(=O)c1sc2nccc(OC)c2c1N=CN(C)C	CHT PAM 6.6 | CHT activ conf 63 | HEK293 MP dye -35
CC(C)(C)NC(=O)C(=O)NNC(=O)c1cccc(F)c1	none
CC(C)CCN1C(Nc2ccccc2)=NC[C@@H]1Cc1ccccc1	CHT PAM 7 | CHT activ conf 21 | HEK293 MP dye inactive
CCCn1c(N2CCN(Cc3cccc(C)c3)CC2)nc2c1c(=O)[nH]c(=O)n2C	none | CHT activ conf 12 | HEK293 MP dye -28
O=C(NNC(=O)c1ccccc1-n1cccc1)c1cncc(Br)c1	none (no result: CHT inh, CHT PAM)
CC(C)(C)OC(=O)NCCCC[C@H](NC(=O)c1nc[nH]c1C(=O)NCc1ccccc1)C(=O)OC(C)(C)C	none
Cc1ccc2nc(Cl)c(/C=N/n3c(C)nnc3C)cc2c1	CHT PAM 8 | CHT activ conf 43 | HEK293 MP dye -54
O=C(CCn1nnc2ccccc21)OCC(=O)c1ccc(F)cc1	none
CC(=O)Nc1ccc(SCC(=O)c2cc(C)n(-c3ccccc3)c2C)cc1	none
Cc1cccn2c(CN3CCNC(=O)CC3)c(C(=O)N(C)CCc3ccccc3)nc12	none | CHT activ conf inactive | HEK293 MP dye inactive
